Experimental data taken from ChEMBL document CHEMBL3785062, “Preparation and Evaluation of Radiolabeled Antibody Recruiting Small Molecules That Target Prostate-Specific Membrane Antigen for Combined Radiotherapy and Immunotherapy” (J Med Chem, 2016).

Key:
LNCaP [1] = experiment: Drug internalization in PSMA expressing human LNCAP cells at 5 nM incubated for 2 hrs at 37 degC measured for 10 mins by gamma counting analysis; assay type: ADME, cell-based; conditions: 0.005 µM
LNCaP [2] = experiment: Drug internalization in PSMA expressing human LNCAP cells at 5 nM incubated for 2 hrs at 4 degC measured for 10 mins by gamma counting analysis; assay type: ADME, cell-based; conditions: 0.005 µM
Kidney [3] = experiment: Drug uptake in kidney of human LNCAP cells xenografted NCR nu/nu mouse at 0.19 to 0.36 MBq, iv at 6 hrs; assay type: ADME, organism-based; conditions: in vivo
How it was run: (§1)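 NCr nu/nu male mice carrying subcutaneous right-flank LNCaP xenografts (2 × 10^6 cells in Matrigel:DPBS), used 4–7 weeks after inoculation. Tail-vein injection of 0.19–0.36 MBq 125I tracer in 0.9% saline. Killed at 1 and 6 h; tissues collected and counted, expressed as %ID/g ± SEM. Group sizes n = 2–3.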

[4] = Ratio of drug level in tumor to blood in human LNCAP cells xenografted NCR nu/nu mouse at 0.19 to 0.36 MBq, iv at 1 hr; assay type: ADME, organism-based; how it was run: as §1
Tumour [5] = experiment: Drug uptake in tumor of human LNCAP cells xenografted NCR nu/nu mouse at 0.19 to 0.36 MBq, iv at 1 hr; assay type: ADME, organism-based, Neoplasm; conditions: in vivo; how it was run: as §1
Blood = experiment: Drug uptake in blood of human LNCAP cells xenografted NCR nu/nu mouse at 0.19 to 0.36 MBq, iv at 1 hr; assay type: ADME, organism-based; conditions: in vivo; how it was run: as §1
[6] = Drug uptake in gall bladder of human LNCAP cells xenografted NCR nu/nu mouse at 0.19 to 0.36 MBq, iv at 1 hr; assay type: ADME, organism-based; conditions: in vivo; how it was run: as §1
[7] = Drug uptake in gall bladder of human LNCAP cells xenografted NCR nu/nu mouse at 0.19 to 0.36 MBq, iv at 6 hrs; assay type: ADME, organism-based; how it was run: as §1
Kidney [8] = experiment: Drug uptake in kidney of human LNCAP cells xenografted NCR nu/nu mouse at 0.19 to 0.36 MBq, iv at 1 hr; assay type: ADME, organism-based; conditions: in vivo; how it was run: as §1
[9] = Ratio of drug level in tumor to blood in human LNCAP cells xenografted NCR nu/nu mouse at 0.19 to 0.36 MBq, iv at 6 hrs; assay type: ADME, organism-based; how it was run: as §1
[10] = Drug uptake in small intestine of human LNCAP cells xenografted NCR nu/nu mouse at 0.19 to 0.36 MBq, iv at 6 hrs; assay type: ADME, organism-based; conditions: in vivo; how it was run: as §1
Tumour [11] = experiment: Drug uptake in tumor of human LNCAP cells xenografted NCR nu/nu mouse at 0.19 to 0.36 MBq, iv at 6 hrs; assay type: ADME, organism-based, Neoplasm; conditions: in vivo; how it was run: as §1
[12] = Drug uptake in small intestine of human LNCAP cells xenografted NCR nu/nu mouse at 0.19 to 0.36 MBq, iv at 1 hr; assay type: ADME, organism-based; conditions: in vivo; how it was run: as §1
[13] = Chemical stability in solid state at -10 degC; assay type: physicochemical
LNCaP [14] = experiment: Drug internalization in PSMA expressing human LNCAP cells at 10 nM incubated for 2 hrs at 4 degC measured for 10 mins by gamma counting analysis; assay type: ADME, cell-based; conditions: 0.01 µM
[15] = Stability of compound in saline up to 48 hrs; assay type: physicochemical; conditions: buffer
[16] = Drug uptake in thyroid gland of human LNCAP cells xenografted NCR nu/nu mouse at 0.19 to 0.36 MBq, iv at 1 to 6 hrs; assay type: ADME, organism-based; conditions: in vivo; how it was run: as §1
LNCaP [17] = experiment: Drug internalization in PSMA expressing human LNCAP cells at 10 nM incubated for 2 hrs at 37 degC measured for 10 mins by gamma counting analysis; assay type: ADME, cell-based; conditions: 0.01 µM

Drug uptake (LNCaP [1]) | Drug uptake (LNCaP [2]) | Drug uptake (Kidney [3]) [% ID/g] | Kp at 1 h [4] | Drug uptake (Tumour [5]) [% ID/g] | Drug uptake (Blood) [% ID/g] | Drug uptake [6] | tissue uptake at 6 h ([7]; NCR nu/nu, gall bladder, read-out: Drug uptake) [%ID/g] | Drug uptake (Kidney [8]) [% ID/g] | Kp at 6 h [9] | Drug uptake [10] [% ID/g] | Drug uptake (Tumour [11]) [% ID/g] | Drug uptake [12] [% ID/g] | Drug uptake ([7]; in vivo, 6 h) | Stability [13] [weeks] | Drug uptake (LNCaP [14]) | Stability [15] | Drug uptake [16] | Drug uptake (LNCaP [17]) | SMILES
Active | Not Active | – | – | – | – | – | – | – | – | – | – | – | – | – | – | – | – | – | O=C(O)CC[C@H](NC(=O)N[C@@H](CCCCNC(=O)Cn1cc([125I])nn1)C(=O)O)C(=O)O
– | – | 66.46 | 35 | 12.21 | 0.36 | 92.46 % ID/g | 7.89 | 68.35 | 59 | 2.18 | 9.8 | 47.37 | – | – | – | – | – | – | O=C(O)CC[C@H](NC(=O)N[C@@H](CCCCNC(=O)Cn1nnc([125I])c1CNc1ccc([N+](=O)[O-])cc1[N+](=O)[O-])C(=O)O)C(=O)O
– | – | – | 10 | 3.01 | – | Active | – | – | 3.4 | – | 3.24 | – | Not Active | 3 | Not Active | Stable | Active | Active | O=C(O)CC[C@H](NC(=O)N[C@@H](CCCCNC(=O)Cn1nnc(COCCOCCOCCOCCOCCOCCOCCOCCNc2ccc([N+](=O)[O-])cc2[N+](=O)[O-])c1[125I])C(=O)O)C(=O)O
